Measurements taken from ChEMBL document CHEMBL1132488, “On the bioactive conformation of NAN-190 (1) and MP3022 (2), 5-HT(1A) receptor antagonists” (J Med Chem, 1999).

Key:
Rattus norvegicus [1] = species: Rattus norvegicus; assay: Effect on 8-OH-DAPT- induced behavioral syndrome(FT: forepaw treading) by the compound in reserpine pretreated rats at a dose of 4.; assay type: functional
Procedure, shortened: (§1)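 Reserpinized male Wistar rats (reserpine 1 mg/kg sc, 18 h before), groups of 6. Compound given ip in 1% Tween 80 60 min before 8-OH-DPAT 5 mg/kg sc. FBP/FT rated 0–3 at 3, 6, 9, 12 and 15 min after agonist, summed (max 15). Mean ± SEM; Newman–Keuls test; ED50 with range.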

Rattus norvegicus [2] = assay: Effect on 8-OH-DPAT-Induced LLR(lower lip retraction) in rats at a dose of 32 mg/kg; assay type: functional
Procedure, shortened: (§2)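 Male Wistar rats, groups of 6. Compound given ip in 1% Tween 80 45 min before 8-OH-DPAT 1 mg/kg sc. Lower incisor visibility scored 0/0.5/1 at 15, 30 and 45 min after agonist, summed (max 3). Mean ± SEM; Newman–Keuls test; ED50 with range.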

Rattus norvegicus [3] = species: Rattus norvegicus; assay: Dose inhibiting 8-OH-DPAT-induced behavioral syndrome(FBP: flat body posture) by the compound in reserpine pretreated rats.
[4] = target: T1, 5-hydroxytryptamine receptor 1A (Rattus norvegicus, UniProt P19327); assay: Ability to displace [3H]8-OH-DPAT from 5-hydroxytryptamine 1A receptor
T1 sequence (P19327 whole entry): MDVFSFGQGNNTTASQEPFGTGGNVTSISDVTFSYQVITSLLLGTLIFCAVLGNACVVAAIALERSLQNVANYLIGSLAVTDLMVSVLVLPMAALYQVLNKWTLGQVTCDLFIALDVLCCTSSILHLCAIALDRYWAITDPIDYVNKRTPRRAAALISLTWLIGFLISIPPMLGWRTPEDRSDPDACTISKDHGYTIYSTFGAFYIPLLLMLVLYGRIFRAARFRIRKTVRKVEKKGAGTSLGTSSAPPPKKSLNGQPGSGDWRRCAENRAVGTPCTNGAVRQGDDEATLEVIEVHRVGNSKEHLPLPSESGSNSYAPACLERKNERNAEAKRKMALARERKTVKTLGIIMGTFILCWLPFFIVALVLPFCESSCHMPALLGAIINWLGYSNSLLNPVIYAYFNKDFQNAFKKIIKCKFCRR
Procedure, shortened: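 Rat hippocampal membranes, [3H]8-OH-DPAT radioligand. Ki from at least three competition experiments, each with 10–14 drug concentrations run in triplicate. Ki calculated with the Cheng–Prusoff equation.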

Rattus norvegicus [5] = species: Rattus norvegicus; assay: Effect on 8-OH-DAPT- induced behavioral syndrome(FBP: flat body posture) by the compound in reserpine pretreated rats at a dose of 4.; assay type: functional; procedure, shortened: as §1
Rattus norvegicus [6] = assay: Effect on 8-OH-DPAT-Induced LLR(lower lip retraction) in rats at a dose of 16 mg/kg; assay type: functional; procedure, shortened: as §2
Rattus norvegicus [7] = species: Rattus norvegicus; assay: Effect on 8-OH-DAPT- induced behavioral syndrome(FBP: flat body posture) by the compound in reserpine pretreated rats at a dose of 8.; assay type: functional; procedure, shortened: as §1
Rattus norvegicus [8] = species: Rattus norvegicus; assay: Effect on 8-OH-DAPT- induced behavioral syndrome(FBP: flat body posture) by the compound in reserpine pretreated rats at a dose of 16.; assay type: functional; procedure, shortened: as §1
Rattus norvegicus [9] = species: Rattus norvegicus; assay: Induction of behavioral syndrome(FT: forepaw treading) by the compound in reserpine pretreated rats at a dose of 16.; assay type: functional
Procedure, shortened: (§3)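 Male Wistar rats (260–300 g) were given reserpine 1 mg/kg sc in saline 18 h before testing. Test compound was then given alone ip as a 1% Tween 80 suspension (2 mL/kg). FBP and FT were each scored 0–3 and summed (maximum 15). n=6 per group; mean ± SEM; Newman–Keuls test.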

Rattus norvegicus [10] = assay: Induction of LLR(lower lip retraction) by the compound in rats at a dose of 8 mg/kg; assay type: functional
Procedure, shortened: (§4)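 Male Wistar rats, groups of 6, given compound alone ip as 1% Tween 80 suspension. Lower incisor visibility scored 0/0.5/1 at 15, 30 and 45 min after dosing, summed (max 3 per rat). Mean ± SEM versus vehicle, Newman–Keuls test; ED50 with range.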

Rattus norvegicus [11] = species: Rattus norvegicus; assay: Effect on 8-OH-DAPT- induced behavioral syndrome(FT: forepaw treading) by the compound in reserpine pretreated rats at a dose of 8.; assay type: functional; procedure, shortened: as §1
Rattus norvegicus [12] = species: Rattus norvegicus; assay: Induction of behavioral syndrome(FBP: flat body posture) by the compound in reserpine pretreated rats at a dose of 4.; assay type: functional; procedure, shortened: as §3
Rattus norvegicus [13] = species: Rattus norvegicus; assay: Induction of behavioral syndrome(FT: forepaw treading) by the compound in reserpine pretreated rats at a dose of 8.; assay type: functional; procedure, shortened: as §3
Rattus norvegicus [14] = assay: Induction of LLR(lower lip retraction) by the compound in rats at a dose of 32 mg/kg; assay type: functional; procedure, shortened: as §4
Rattus norvegicus [15] = species: Rattus norvegicus; assay: Effective dose of the required to inhibit symptoms produced by 8-OH-DPAT; assay type: functional; procedure, shortened: as §1
Rattus norvegicus [16] = species: Rattus norvegicus; assay: Induction of behavioral syndrome(FBP: flat body posture) by the compound in reserpine pretreated rats at a dose of 16.; assay type: functional
Procedure, shortened: (§5)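 Male Wistar rats (260–300 g), groups of 6, given reserpine 1 mg/kg sc 18 h before test. Compounds given ip as 1% Tween 80 suspension. FBP and FT rated 0–3 in 45-s sessions every 3 min, starting 3 min after dosing. Score summed over 5 periods (max 15 per symptom). Mean ± SEM; Newman–Keuls test.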

Rattus norvegicus [17] = species: Rattus norvegicus; assay: Induction of behavioral syndrome(FBP: flat body posture) by the compound in reserpine pretreated rats at a dose of 8.; assay type: functional; procedure, shortened: as §3
Rattus norvegicus [18] = species: Rattus norvegicus; assay: Effect on 8-OH-DAPT- induced behavioral syndrome(FT: forepaw treading) by the compound in reserpine pretreated rats at a dose of 16.; assay type: functional; procedure, shortened: as §1
Rattus norvegicus [19] = species: Rattus norvegicus; assay: Dose Inducing behavioral syndrome(FT: forepaw treading) by the compound in reserpine pretreated rats.; assay type: functional; procedure, shortened: as §5
Rattus norvegicus [20] = assay: Induction of LLR(lower lip retraction) by the compound in rats at a dose of 16 mg/kg; assay type: functional; procedure, shortened: as §4
Rattus norvegicus [21] = species: Rattus norvegicus; assay: Induction of behavioral syndrome(FT: forepaw treading) by the compound in reserpine pretreated rats at a dose of 4.; assay type: functional; procedure, shortened: as §3
Rattus norvegicus [22] = assay: Effect on 8-OH-DPAT-Induced LLR(lower lip retraction) in rats at a dose of 8 mg/kg; assay type: functional; procedure, shortened: as §2
Rattus norvegicus [23] = species: Rattus norvegicus; assay: Induction of behavioral syndrome(FT: forepaw treading) by the compound in reserpine pretreated rats at a dose of.1; assay type: functional
Rattus norvegicus [24] = species: Rattus norvegicus; assay: Effect on 8-OH-DAPT- induced behavioral syndrome(FBP: flat body posture) by the compound in reserpine pretreated rats at a dose of 2.; assay type: functional
Rattus norvegicus [25] = assay: Effect on 8-OH-DPAT-Induced LLR(lower lip retraction) in rats at a dose of 2 mg/kg; assay type: functional; procedure, shortened: as §2
Rattus norvegicus [26] = assay: Effect on 8-OH-DPAT-Induced LLR(lower lip retraction) in rats at a dose of 1 mg/kg; assay type: functional; procedure, shortened: as §2
Rattus norvegicus [27] = species: Rattus norvegicus; assay: Induction of behavioral syndrome(FT: forepaw treading) by the compound in reserpine pretreated rats at a dose of 2.; assay type: functional
Rattus norvegicus [28] = species: Rattus norvegicus; assay: Effect on 8-OH-DAPT- induced behavioral syndrome(FT: forepaw treading) by the compound in reserpine pretreated rats at a dose of.1; assay type: functional
Rattus norvegicus [29] = species: Rattus norvegicus; assay: Effect on 8-OH-DAPT- induced behavioral syndrome(FBP: flat body posture) by the compound in reserpine pretreated rats at a dose of.1; assay type: functional
Rattus norvegicus [30] = assay: Induction of LLR(lower lip retraction) by the compound in rats at a dose of 4 mg/kg; assay type: functional; procedure, shortened: as §4
Rattus norvegicus [31] = assay: Induction of LLR(lower lip retraction) by the compound in rats at a dose of 2 mg/kg; assay type: functional; procedure, shortened: as §4
Rattus norvegicus [32] = species: Rattus norvegicus; assay: Induction of behavioral syndrome(FBP: flat body posture) by the compound in reserpine pretreated rats at a dose of.1; assay type: functional
Rattus norvegicus [33] = species: Rattus norvegicus; assay: Effect on 8-OH-DAPT- induced behavioral syndrome(FT: forepaw treading) by the compound in reserpine pretreated rats at a dose of 2.; assay type: functional
Rattus norvegicus [34] = assay: Effect on 8-OH-DPAT-Induced LLR(lower lip retraction) in rats at a dose of 4 mg/kg; assay type: functional; procedure, shortened: as §2
Rattus norvegicus [35] = assay: Induction of LLR(lower lip retraction) by the compound in rats at a dose of 1 mg/kg; assay type: functional; procedure, shortened: as §4
Rattus norvegicus [36] = species: Rattus norvegicus; assay: Induction of behavioral syndrome(FBP: flat body posture) by the compound in reserpine pretreated rats at a dose of 2.; assay type: functional; procedure, shortened: as §5

COc1ccccc1N1CCN(C2CCC(N3C(=O)[C@H]4CCCC[C@H]4C3=O)CC2)CC1 (some centres not stated)
FT mean score (Rattus norvegicus [1]): 9.2 | LLR score (Rattus norvegicus [2]): 1.1 | ED50 (Rattus norvegicus [3]): 11 mg/kg | Ki [4]: 72 nM | FBP mean score (Rattus norvegicus [5]): 11.6 | LLR score (Rattus norvegicus [6]): 1.6 | FBP mean score (Rattus norvegicus [7]): 9.8 | FBP mean score (Rattus norvegicus [8]): 3.2 | FT mean score (Rattus norvegicus [9]): 0.1 | LLR score (Rattus norvegicus [10]): 0.2 | FT mean score (Rattus norvegicus [11]): 5.4 | FBP mean score (Rattus norvegicus [12]): 0.2 | FT mean score (Rattus norvegicus [13]): 0.2 | LLR score (Rattus norvegicus [14]): 0.3 | ED50 (Rattus norvegicus [15]): 20 mg/kg | FBP mean score (Rattus norvegicus [16]): 0.1 | FBP mean score (Rattus norvegicus [17]): 0.1 | FT mean score (Rattus norvegicus [18]): 2 | ED50 (Rattus norvegicus [19]): 7.3 mg/kg | LLR score (Rattus norvegicus [20]): 0.3 | FT mean score (Rattus norvegicus [21]): 0.2 | LLR score (Rattus norvegicus [22]): 2.3

COc1ccccc1N1CCN(CCCCN2C(=O)c3ccccc3C2=O)CC1 [NAN-190]
FT mean score (Rattus norvegicus [23]): 0.1 | FT mean score (Rattus norvegicus [1]): 6.2 | FBP mean score (Rattus norvegicus [24]): 6 | LLR score (Rattus norvegicus [25]): 1.4 | ED50 (Rattus norvegicus [3]): 2 mg/kg | LLR score (Rattus norvegicus [26]): 1.7 | FT mean score (Rattus norvegicus [27]): 0.2 | FT mean score (Rattus norvegicus [28]): 10.8 | FBP mean score (Rattus norvegicus [29]): 12.4 | FBP mean score (Rattus norvegicus [5]): 2.3 | FBP mean score (Rattus norvegicus [7]): 2.3 | LLR score (Rattus norvegicus [30]): 0.1 | FT mean score (Rattus norvegicus [11]): 1.8 | LLR score (Rattus norvegicus [31]): 0.1 | FBP mean score (Rattus norvegicus [12]): 0.1 | FBP mean score (Rattus norvegicus [32]): 0.1 | FT mean score (Rattus norvegicus [33]): 5.7 | FT mean score (Rattus norvegicus [13]): 0.1 | LLR score (Rattus norvegicus [34]): 0.6 | ED50 (Rattus norvegicus [15]): 1.7 mg/kg | FBP mean score (Rattus norvegicus [17]): 0.2 | ED50 (Rattus norvegicus [19]): 2.5 mg/kg | FT mean score (Rattus norvegicus [21]): 0.2 | LLR score (Rattus norvegicus [35]): 0.1 | FBP mean score (Rattus norvegicus [36]): 0.2
